Among the data in ChEMBL document CHEMBL3763095, “Naphtho[1',2':4,5]imidazo[1,2-a]pyridine-5,6-diones: Synthesis, enzymatic reduction and cytotoxic activity” (Bioorg Med Chem Lett, 2016) are Activity and inhibition values, retold here.

Each structure is given as a SMILES string. Calls of active or inactive are those of the source. The calls are words filed in the database; no cut-off is given here.

Assay [1] has as its system Salmonella enterica. In words: Antibacterial activity against Salmonella enterica SL 5676 after 16 hrs by two-fold microdillution method. In kind it is functional, organism-based.
The target of assay [2] is NAD(P)H dehydrogenase [quinone] 1 (Homo sapiens) (UniProt P15559). In words: Activity of NQO1 (unknown origin) assessed as O2 uptake at 5 to 15 uM by polarographic analysis in the presence of catalase and 150 to 200 uM NADPH.
For assay [3] the target is unchanged. Nature of the assay: Activity of NQO1 (unknown origin) assessed as reduction of cytochrome c at 5 to 15 uM by spectrophotometric analysis relative to NADPH oxidation rate. Also noted: scale not given: the % may be the effect or the level left. The gist of the method: (§1)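 NQO1-catalysed quinone reduction coupled to cytochrome c (50 µM) as the terminal single-electron acceptor.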

Assay [4] deals with Escherichia coli. In words: Antibacterial activity against Escherichia coli ATCC 25922 after 16 hrs by two-fold microdillution method. In kind it is functional, organism-based.
Assay [5] deals with NAD(P)H dehydrogenase [quinone] 1 (Homo sapiens) (UniProt P15559). Nature of the assay: Activity of NQO1 (unknown origin) assessed as reduction of cytochrome c at 5 to 15 uM in the presence of superoxide dismutase and 150 to 200 uM of NADPH. The gist of the method: as §1
Assay [6] shares this target. In words: Substrate inhibition of NQO1 (unknown origin) by spectrophotometric analysis in the presence of 12.5 to 200 uM NADPH.

Chain of NAD(P)H dehydrogenase [quinone] 1 (Homo sapiens) (P15559 whole entry): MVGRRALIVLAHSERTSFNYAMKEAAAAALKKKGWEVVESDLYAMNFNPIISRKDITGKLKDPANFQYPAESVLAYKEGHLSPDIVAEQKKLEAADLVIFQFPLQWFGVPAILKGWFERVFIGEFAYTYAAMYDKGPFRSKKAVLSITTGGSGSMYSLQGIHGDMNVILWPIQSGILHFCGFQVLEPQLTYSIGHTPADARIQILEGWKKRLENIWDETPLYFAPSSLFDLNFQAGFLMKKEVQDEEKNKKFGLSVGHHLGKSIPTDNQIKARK

For the compound `O=C1C(=O)c2c(nc3ccc(F)cn23)-c2ccccc21`, the result in assay [1], in assay [2], in assay [4] and in assay [5] was inactive. Moreover, the Activity in assay [3] stood at 180%.

For `O=C1C(=O)c2c(nc3ccccn23)-c2ccc([N+](=O)[O-])cc21`, the outcome in assay [1], in assay [2], in assay [4] and in assay [5] was inactive. In addition, the Activity in assay [3] turned out to be 180%.

As for `O=C1C(=O)c2c(nc3ccc4ccccc4n23)-c2ccccc21`, the result in assay [1], in assay [2], in assay [4] and in assay [5] was inactive. Moreover, in assay [3], the Activity was found to be 180%.

Regarding `O=C1C(=O)c2c(nc3ccc([N+](=O)[O-])cn23)-c2ccccc21`, the result in assay [1], in assay [2], in assay [4] and in assay [5] was inactive. In assay [3], the Activity is 180%.

For `O=C1C(=O)c2c(nc3ccccn23)-c2ccccc21`, the outcome in assay [1], in assay [2], in assay [4] and in assay [5] was inactive. For the same compound, the inhibition entry in assay [6] was “Active”. In assay [3], the Activity amounted to 180%.

As to `COc1ccc2nc3c(n2c1)C(=O)C(=O)c1ccccc1-3`, the outcome in assay [1], in assay [2], in assay [4] and in assay [5] was inactive. Moreover, in assay [6], the inhibition entry was “Active”. For the same compound, the Activity in assay [3] turned out to be 180%.

Regarding `O=C1C(=O)c2c(nc3ccc(Cl)cn23)-c2ccccc21`, the outcome in assay [1], in assay [2], in assay [4] and in assay [5] was inactive. Moreover, in assay [3], the Activity was 180%.

Turning to `O=C1C(=O)c2c(nc3ccc(Br)cn23)-c2ccccc21`, the outcome in assay [1], in assay [2], in assay [4] and in assay [5] was inactive. In addition, the Activity in assay [3] was 180%.

For the compound `Cc1cccn2c3c(nc12)-c1ccccc1C(=O)C3=O`, the outcome in assay [1], in assay [2], in assay [4] and in assay [5] was inactive. Further, the Activity in assay [3] came out at 180%.

Regarding `Cc1ccc2nc3c(n2c1)C(=O)C(=O)c1ccccc1-3`, the outcome in assay [1], in assay [2], in assay [4] and in assay [5] was inactive. In addition, the Activity in assay [3] is 180%.

With `O=C1C(=O)c2c(nc3ccc(C(F)(F)F)cn23)-c2ccccc21`, the outcome in assay [1], in assay [2], in assay [4] and in assay [5] was inactive. Further, in assay [3], the Activity stood at 180%.

As to `O=C1C(=O)c2c(nc3ncccn23)-c2ccccc21`, the outcome in assay [1], in assay [2], in assay [4] and in assay [5] was inactive. In addition, the Activity in assay [3] worked out at 180%.

In the case of `Cc1ccn2c3c(nc2c1)-c1ccccc1C(=O)C3=O`, the result in assay [1], in assay [2], in assay [4] and in assay [5] was inactive. The Activity in assay [3] is 180%.
